Experimental data as given in ChEMBL document CHEMBL4196172 (J Med Chem, 2018).
Values belong to the compound of their own block, whether it stands above or below them. Activity calls are given as the source filed them. The calls are words filed in the database; no cut-off is given here.

Assays:
[1] = target: cGMP-specific 3',5'-cyclic phosphodiesterase (Homo sapiens, UniProt O76074); assay: Inhibition of human PDE5A1 catalytic domain (535 to 860 residues) expressed in Escherichia coli BL21 using 3H-cGMP as substrate after 15 mins by liquid scintillation counting
Homo sapiens = organism: Homo sapiens; assay: Selectivity ratio of IC50 for PDE11A catalytic domain (588 to 911 residues) (unknown origin) to IC50 for human PDE5A1 catalytic domain (535 to 860 residues)
Cytochrome P450 3A4 = Cytochrome P450 3A4 (Homo sapiens, UniProt P08684); assay: Inhibition of CYP3A4 in human liver microsomes in presence of NADPH; type: ADME
Cytochrome P450 3A4, sequence (P08684 whole entry): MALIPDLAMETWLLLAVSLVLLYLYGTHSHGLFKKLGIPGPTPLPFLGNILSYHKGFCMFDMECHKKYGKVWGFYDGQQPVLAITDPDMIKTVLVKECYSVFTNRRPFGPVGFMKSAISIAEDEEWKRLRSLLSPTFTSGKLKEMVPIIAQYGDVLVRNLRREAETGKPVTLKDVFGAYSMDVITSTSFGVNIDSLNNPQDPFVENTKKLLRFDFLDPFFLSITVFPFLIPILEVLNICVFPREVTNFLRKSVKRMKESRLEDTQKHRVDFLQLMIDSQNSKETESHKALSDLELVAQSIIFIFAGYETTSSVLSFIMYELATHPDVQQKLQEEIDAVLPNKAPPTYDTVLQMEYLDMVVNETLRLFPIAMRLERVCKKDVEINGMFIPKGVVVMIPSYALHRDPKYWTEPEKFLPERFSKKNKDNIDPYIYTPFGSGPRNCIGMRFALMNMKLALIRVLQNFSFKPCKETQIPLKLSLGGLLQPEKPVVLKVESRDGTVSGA

Mus musculus = assay: Acute toxicity in KM mouse up to 1.5 g/kg, po administered as single dose measured after 14 days; type: organism-based; details: in vivo, 1500 mg/kg, 336 h
Rattus norvegicus [2] = assay: Anti-hypertensive activity in MCT-induced pulmonary hypertension Wistar rat model assessed as reduction in wall thickness percentage at 1.25 mg/kg, po administered for 3 weeks; type: functional, organism-based
In short: (§1)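 PAH was induced in rats by monocrotaline (MCT) injection and confirmed after 3 weeks against an untreated control group. Treated groups received oral dosing and were compared with the MCT model group. Read-outs were mean pulmonary artery pressure, right ventricle hypertrophy index, and small pulmonary artery wall thickness as % of external diameter. Data are mean ± S.E.M., n = 6-9/group.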

[3] = Half life in rat liver microsomes at 0.5 uM; type: ADME, microsome
Rattus norvegicus [4] = assay: Anti-hypertensive activity in MCT-induced pulmonary hypertension Wistar rat model assessed as reduction in RVHI at 1.25 mg/kg, po administered for 3 weeks; type: functional, organism-based; in short: as §1
[5] = Protein binding in human plasma at 1 uM after 4 hrs by LC/MS/MS analysis; type: ADME, cell-free; details: read-out: PPB (converted)
Cytochrome P450 2B6 = target: T1, Cytochrome P450 2B6 (Homo sapiens, UniProt P20813); assay: Inhibition of CYP2B6 in human liver microsomes in presence of NADPH; type: ADME
T1 sequence (P20813 whole entry): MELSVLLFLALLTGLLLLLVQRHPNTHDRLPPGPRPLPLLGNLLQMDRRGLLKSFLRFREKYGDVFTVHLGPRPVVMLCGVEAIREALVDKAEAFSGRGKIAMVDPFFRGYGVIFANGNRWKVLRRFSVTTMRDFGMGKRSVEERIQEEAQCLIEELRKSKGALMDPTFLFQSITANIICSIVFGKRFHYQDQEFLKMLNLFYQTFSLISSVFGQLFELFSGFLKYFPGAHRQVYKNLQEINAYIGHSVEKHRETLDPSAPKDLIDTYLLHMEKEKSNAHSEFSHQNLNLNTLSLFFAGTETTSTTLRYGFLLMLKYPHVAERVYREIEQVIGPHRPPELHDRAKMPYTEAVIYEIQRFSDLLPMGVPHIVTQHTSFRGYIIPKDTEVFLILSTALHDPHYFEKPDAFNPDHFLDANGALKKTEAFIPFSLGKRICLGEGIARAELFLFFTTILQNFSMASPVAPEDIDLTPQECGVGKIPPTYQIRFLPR

[6] = target: cGMP-dependent 3',5'-cyclic phosphodiesterase (Homo sapiens, UniProt O00408); assay: Inhibition of PDE2A catalytic domain (580 to 919 residues) (unknown origin) expressed in Escherichia coli BL21 using 3H-cGMP as substrate after 15 mins by liquid scintillation counting
cGMP-dependent 3',5'-cyclic phosphodiesterase, sequence (O00408 whole entry, the tested form may be a part): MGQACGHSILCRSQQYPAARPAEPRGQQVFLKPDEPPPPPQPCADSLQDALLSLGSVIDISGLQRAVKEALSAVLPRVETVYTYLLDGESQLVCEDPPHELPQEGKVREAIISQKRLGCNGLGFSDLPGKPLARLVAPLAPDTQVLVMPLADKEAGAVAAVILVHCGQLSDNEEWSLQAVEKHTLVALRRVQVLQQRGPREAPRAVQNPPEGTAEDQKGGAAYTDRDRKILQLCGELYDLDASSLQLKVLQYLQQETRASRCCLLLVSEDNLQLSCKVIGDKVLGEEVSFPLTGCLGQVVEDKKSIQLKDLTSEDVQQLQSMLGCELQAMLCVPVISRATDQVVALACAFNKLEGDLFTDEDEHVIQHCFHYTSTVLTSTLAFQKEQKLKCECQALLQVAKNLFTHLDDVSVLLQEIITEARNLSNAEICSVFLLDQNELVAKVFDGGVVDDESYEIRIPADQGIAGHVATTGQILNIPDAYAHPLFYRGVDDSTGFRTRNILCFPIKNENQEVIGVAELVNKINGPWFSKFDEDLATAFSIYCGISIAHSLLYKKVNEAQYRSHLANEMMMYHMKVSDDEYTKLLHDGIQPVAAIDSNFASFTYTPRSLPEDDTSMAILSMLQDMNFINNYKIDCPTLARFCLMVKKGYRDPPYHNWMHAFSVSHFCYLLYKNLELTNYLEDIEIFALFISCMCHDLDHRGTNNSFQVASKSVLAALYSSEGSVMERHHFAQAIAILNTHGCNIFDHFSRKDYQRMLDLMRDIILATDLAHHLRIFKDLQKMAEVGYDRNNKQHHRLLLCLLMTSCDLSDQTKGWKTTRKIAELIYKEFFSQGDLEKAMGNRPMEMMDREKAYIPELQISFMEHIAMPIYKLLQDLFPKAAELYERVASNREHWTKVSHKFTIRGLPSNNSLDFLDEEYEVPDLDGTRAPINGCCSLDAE

[7] = Apparent clearance in rat liver microsomes at 0.5 uM; type: ADME, microsome; details: read-out: CLH(app)
Cytochrome P450 2C9 = Cytochrome P450 2C9 (Homo sapiens, UniProt P11712); assay: Inhibition of CYP2C9 in human liver microsomes in presence of NADPH; type: ADME
Cytochrome P450 2C9, sequence (P11712 whole entry): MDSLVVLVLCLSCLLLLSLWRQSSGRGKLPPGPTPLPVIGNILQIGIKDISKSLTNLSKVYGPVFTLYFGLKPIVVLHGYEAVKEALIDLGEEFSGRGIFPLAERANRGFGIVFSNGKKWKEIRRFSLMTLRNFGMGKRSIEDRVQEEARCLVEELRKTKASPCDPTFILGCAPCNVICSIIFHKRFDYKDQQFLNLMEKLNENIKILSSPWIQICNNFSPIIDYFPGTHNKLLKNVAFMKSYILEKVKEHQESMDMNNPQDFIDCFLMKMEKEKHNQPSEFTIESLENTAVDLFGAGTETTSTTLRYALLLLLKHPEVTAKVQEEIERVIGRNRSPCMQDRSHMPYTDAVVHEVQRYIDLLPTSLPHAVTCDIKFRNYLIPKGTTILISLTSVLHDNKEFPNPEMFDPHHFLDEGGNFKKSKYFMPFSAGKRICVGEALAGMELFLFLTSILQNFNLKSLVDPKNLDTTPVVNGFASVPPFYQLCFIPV

[8] = target: Voltage-gated inwardly rectifying potassium channel KCNH2 (Homo sapiens, UniProt Q12809); assay: Inhibition of human ERG expressed in CHO cells by automated patch clamp assay; type: cell-based
[9] = target: Dual 3',5'-cyclic-AMP and -GMP phosphodiesterase 11A (Homo sapiens, UniProt Q9HCR9); assay: Inhibition of PDE11A catalytic domain (588 to 911 residues) (unknown origin) expressed in Escherichia coli BL21 using 3H-cAMP as substrate after 15 mins by liquid scintillation counting
Cytochrome P450 1A2 = target: T2, Cytochrome P450 1A2 (Homo sapiens, UniProt P05177); assay: Inhibition of CYP1A2 in human liver microsomes in presence of NADPH; type: ADME
T2 sequence (P05177 whole entry): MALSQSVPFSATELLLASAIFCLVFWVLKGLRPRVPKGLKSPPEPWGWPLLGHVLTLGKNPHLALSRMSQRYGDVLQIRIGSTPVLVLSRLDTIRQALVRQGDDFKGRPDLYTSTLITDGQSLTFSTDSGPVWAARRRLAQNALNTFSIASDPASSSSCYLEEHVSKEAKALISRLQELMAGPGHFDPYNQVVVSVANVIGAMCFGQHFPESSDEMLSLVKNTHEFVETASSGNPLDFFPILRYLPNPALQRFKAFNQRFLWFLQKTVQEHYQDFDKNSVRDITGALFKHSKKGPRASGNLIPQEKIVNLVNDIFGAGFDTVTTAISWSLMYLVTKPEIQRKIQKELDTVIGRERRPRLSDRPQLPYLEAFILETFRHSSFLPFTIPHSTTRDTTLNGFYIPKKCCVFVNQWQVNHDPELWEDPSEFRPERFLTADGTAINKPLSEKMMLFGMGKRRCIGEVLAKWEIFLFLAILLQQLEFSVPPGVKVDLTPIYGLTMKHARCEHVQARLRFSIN

[10] = target: Cone cGMP-specific 3',5'-cyclic phosphodiesterase subunit alpha' (Homo sapiens, UniProt P51160); assay: Inhibition of PDE6C catalytic domain (1 to 858 residues) (unknown origin) expressed in Escherichia coli BL21 using 3H-cGMP as substrate after 15 mins by liquid scintillation counting
Cone cGMP-specific 3',5'-cyclic phosphodiesterase subunit alpha', sequence (P51160 whole entry, the tested form may be a part): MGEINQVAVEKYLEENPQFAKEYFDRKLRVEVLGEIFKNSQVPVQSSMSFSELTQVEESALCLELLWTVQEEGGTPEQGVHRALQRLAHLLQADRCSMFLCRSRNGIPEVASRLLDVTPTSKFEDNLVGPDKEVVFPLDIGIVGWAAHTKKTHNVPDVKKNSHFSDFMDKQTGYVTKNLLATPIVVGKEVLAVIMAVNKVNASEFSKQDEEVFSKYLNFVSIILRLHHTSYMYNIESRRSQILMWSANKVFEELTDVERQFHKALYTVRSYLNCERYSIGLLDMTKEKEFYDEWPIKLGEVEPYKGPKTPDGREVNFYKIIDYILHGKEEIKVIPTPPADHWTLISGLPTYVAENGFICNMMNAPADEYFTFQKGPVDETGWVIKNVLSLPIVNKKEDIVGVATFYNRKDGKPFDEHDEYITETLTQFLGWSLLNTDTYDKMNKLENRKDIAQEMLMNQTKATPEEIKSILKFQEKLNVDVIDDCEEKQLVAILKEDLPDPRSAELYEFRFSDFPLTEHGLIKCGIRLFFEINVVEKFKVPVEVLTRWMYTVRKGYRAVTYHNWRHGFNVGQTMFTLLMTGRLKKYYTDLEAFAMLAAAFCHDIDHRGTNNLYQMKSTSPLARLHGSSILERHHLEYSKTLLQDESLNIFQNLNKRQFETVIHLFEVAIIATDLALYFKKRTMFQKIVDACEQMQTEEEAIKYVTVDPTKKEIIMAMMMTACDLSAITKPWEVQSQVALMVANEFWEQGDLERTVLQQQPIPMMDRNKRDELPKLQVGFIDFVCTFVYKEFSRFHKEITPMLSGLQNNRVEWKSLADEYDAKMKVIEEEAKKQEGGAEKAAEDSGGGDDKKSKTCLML

[11] = target: cAMP and cAMP-inhibited cGMP 3',5'-cyclic phosphodiesterase 10A (Homo sapiens, UniProt Q9Y233); assay: Inhibition of PDE10A catalytic domain (449 to 770 residues) (unknown origin) expressed in Escherichia coli BL21 using 3H-cAMP as substrate after 15 mins by liquid scintillation counting
cAMP and cAMP-inhibited cGMP 3',5'-cyclic phosphodiesterase 10A, sequence (Q9Y233 whole entry, the tested form may be a part): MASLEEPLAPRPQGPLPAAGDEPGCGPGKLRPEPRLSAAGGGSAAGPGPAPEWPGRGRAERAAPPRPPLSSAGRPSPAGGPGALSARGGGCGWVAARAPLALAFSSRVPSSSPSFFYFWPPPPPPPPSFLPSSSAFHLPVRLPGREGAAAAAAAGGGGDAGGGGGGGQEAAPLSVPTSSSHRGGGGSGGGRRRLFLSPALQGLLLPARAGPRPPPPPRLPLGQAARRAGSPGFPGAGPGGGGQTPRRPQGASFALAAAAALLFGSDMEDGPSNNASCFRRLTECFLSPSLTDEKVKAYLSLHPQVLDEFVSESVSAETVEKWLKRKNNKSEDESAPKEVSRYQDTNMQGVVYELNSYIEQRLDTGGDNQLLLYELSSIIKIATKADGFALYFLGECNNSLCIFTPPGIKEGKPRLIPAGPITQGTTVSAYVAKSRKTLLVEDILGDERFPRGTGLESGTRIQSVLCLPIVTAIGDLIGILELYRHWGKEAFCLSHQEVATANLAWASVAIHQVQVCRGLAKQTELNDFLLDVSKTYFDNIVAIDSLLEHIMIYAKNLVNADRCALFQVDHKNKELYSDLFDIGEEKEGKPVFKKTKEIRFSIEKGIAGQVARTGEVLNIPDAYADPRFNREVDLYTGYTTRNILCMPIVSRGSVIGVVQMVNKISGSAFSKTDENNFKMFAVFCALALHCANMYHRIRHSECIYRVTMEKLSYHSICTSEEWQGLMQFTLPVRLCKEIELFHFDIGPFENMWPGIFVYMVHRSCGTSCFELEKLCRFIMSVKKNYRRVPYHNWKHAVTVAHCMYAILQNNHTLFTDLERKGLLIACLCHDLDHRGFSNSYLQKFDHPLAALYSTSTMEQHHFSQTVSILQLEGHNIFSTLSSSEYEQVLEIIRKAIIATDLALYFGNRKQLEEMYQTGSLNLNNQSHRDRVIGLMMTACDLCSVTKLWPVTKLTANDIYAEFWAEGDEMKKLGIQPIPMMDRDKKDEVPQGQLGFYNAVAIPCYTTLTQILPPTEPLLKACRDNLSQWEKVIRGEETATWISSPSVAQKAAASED

[12] = Metabolic stability in rat liver microsomes assessed as stability rate constant at 0.5 uM; type: ADME, microsome
Rattus norvegicus [13] = assay: Anti-hypertensive activity in MCT-induced pulmonary hypertension Wistar rat model assessed as mean pulmonary artery pressure at 1.25 mg/kg, po administered for 3 weeks (reference value: 52.55 mmHg); type: functional; in short: as §1
[14] = target: 3',5'-cyclic-AMP phosphodiesterase 4D (Homo sapiens, UniProt Q08499); assay: Inhibition of PDE4D2 catalytic domain (86 to 413 residues) (unknown origin) expressed in Escherichia coli BL21 using 3H-cAMP as substrate after 15 mins by liquid scintillation counting
3',5'-cyclic-AMP phosphodiesterase 4D, sequence (Q08499 whole entry, the tested form may be a part): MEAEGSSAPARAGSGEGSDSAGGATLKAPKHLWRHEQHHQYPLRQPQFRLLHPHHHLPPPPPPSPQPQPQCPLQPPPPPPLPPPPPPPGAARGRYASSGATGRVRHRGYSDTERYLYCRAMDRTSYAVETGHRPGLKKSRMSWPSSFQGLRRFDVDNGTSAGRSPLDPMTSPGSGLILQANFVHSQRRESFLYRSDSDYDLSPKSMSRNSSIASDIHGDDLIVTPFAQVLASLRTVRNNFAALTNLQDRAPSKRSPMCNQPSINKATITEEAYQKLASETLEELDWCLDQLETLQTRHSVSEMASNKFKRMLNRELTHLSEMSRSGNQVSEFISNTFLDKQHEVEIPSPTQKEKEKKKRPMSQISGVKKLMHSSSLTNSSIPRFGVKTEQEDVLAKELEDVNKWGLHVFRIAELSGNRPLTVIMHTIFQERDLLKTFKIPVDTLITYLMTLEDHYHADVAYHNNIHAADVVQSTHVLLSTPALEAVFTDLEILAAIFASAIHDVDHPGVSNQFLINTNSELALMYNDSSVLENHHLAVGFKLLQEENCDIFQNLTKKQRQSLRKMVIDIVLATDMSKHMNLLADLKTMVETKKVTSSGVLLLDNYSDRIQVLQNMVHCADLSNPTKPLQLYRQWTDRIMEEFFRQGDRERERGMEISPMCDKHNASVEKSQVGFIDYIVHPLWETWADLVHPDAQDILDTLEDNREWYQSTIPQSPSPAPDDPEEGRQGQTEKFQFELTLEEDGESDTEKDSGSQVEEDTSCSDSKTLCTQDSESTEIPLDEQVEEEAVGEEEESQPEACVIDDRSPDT

[15] = Intrinsic clearance in rat liver microsomes at 0.5 uM; type: ADME, microsome
[16] = Hepatic extraction ratio in rat liver microsomes at 0.5 uM; type: ADME, microsome; details: read-out: ERH
Rattus norvegicus [17] = assay: Anti-hypertensive activity in MCT-induced pulmonary hypertension Wistar rat model assessed as reduction in RVHI at 10 mg/kg, po administered for 3 weeks; type: functional, organism-based; in short: as §1
Rattus norvegicus [18] = assay: Anti-hypertensive activity in MCT-induced pulmonary hypertension Wistar rat model assessed as reduction in wall thickness percentage at 10 mg/kg, po administered for 3 weeks; type: functional, organism-based; in short: as §1
Rattus norvegicus [19] = assay: Anti-hypertensive activity in MCT-induced pulmonary hypertension Wistar rat model assessed as mean pulmonary artery pressure at 10 mg/kg, po administered for 3 weeks (reference value: 52.55 mmHg); type: functional; in short: as §1

Structure (SMILES): COc1cccc2oc3c(Cc4ccc5c(c4)OCO5)[nH]c(-c4nccs4)c3c(=O)c12
IC50 [1]: 4.38 nM

Structure (SMILES): COc1ccc2c(=O)c3c(-c4nccs4)[nH]c(Cc4ccc5c(c4)OCO5)c3oc2c1
IC50 [1]: 2.64 nM

Structure (SMILES): O=c1c2cc(Cl)ccc2oc2c(Cc3ccc4c(c3)OCO4)[nH]c(-c3nccs3)c12
IC50 [1]: 9.63 nM

Structure (SMILES): CN1CC(=O)N2[C@H](c3ccc4c(c3)OCO4)c3[nH]c4ccccc4c3C[C@@H]2C1=O
Ratio IC50 (Homo sapiens): 20

Structure (SMILES): O=c1c2cc(Br)ccc2oc2c(Cc3ccc4c(c3)OCO4)[nH]c(-c3nccs3)c12
IC50 [1]: 3.82 nM

Structure (SMILES): COCCNc1cc(O)c2c(=O)c3c(-c4nccs4)[nH]c(Cc4ccc5c(c4)OCO5)c3oc2c1
IC50 (Cytochrome P450 3A4): > 10000 nM
Activity (Mus musculus): Non-Toxic
Activity (Rattus norvegicus [2]): Active
half-life at 0.5 µM [3]: 15.1 to 18.3 min
Activity (Rattus norvegicus [4]): Active
fraction unbound at 4 h, 1 µM [5]: 0.023
IC50 (Cytochrome P450 2B6): > 10000 nM
IC50 [6]: 106 nM
CLint scaled at 0.5 µM [7]: 136 to 165 mL/min/kg
IC50 (Cytochrome P450 2C9): 135 nM
IC50 [8]: > 30000 nM
IC50 [9]: 39 nM
IC50 (Cytochrome P450 1A2): > 10000 nM
IC50 [10]: 1.2 nM
IC50 [11]: 46 nM
K [12]: 0.0378 to 0.046
Activity (Rattus norvegicus [13]): 19.94 mmHg
IC50 [14]: 43 nM
Intrinsic clearance (CLint) [15]: 75.6 to 92 µL/min/mg

Structure (SMILES): O=c1c2ccc(Cl)cc2oc2c(Cc3ccc4c(c3)OCO4)[nH]c(-c3nccs3)c12
IC50 [1]: 2.64 nM

Structure (SMILES): O=c1c2cc(F)ccc2oc2c(Cc3ccc4c(c3)OCO4)[nH]c(-c3nccs3)c12
IC50 [1]: 4.03 nM

Structure (SMILES): CCCc1nn(C)c2c(=O)[nH]c(-c3cc(S(=O)(=O)N4CCN(C)CC4)ccc3OCC)nc12 [listing 1 of 2 here]
Activity (Rattus norvegicus [17]): Active
Activity (Rattus norvegicus [18]): Active

Structure (SMILES): CCCc1nn(C)c2c(=O)[nH]c(-c3cc(S(=O)(=O)N4CCN(C)CC4)ccc3OCC)nc12 [listing 2 of 2 here]
half-life at 0.5 µM [3]: 5.37 min
CLint scaled at 0.5 µM [7]: 463 mL/min/kg
K [12]: 0.1291
Intrinsic clearance (CLint) [15]: 258.2 µL/min/mg

Structure (SMILES): COc1c(Cl)ccc2oc3c(Cc4ccc5c(c4)OCO5)[nH]c(-c4nccs4)c3c(=O)c12
IC50 [1]: 6.82 nM

Structure (SMILES): O=c1c2cc(Cl)cc(Br)c2oc2c(Cc3ccc4c(c3)OCO4)[nH]c(-c3nccs3)c12
IC50 [1]: 3.04 nM

Structure (SMILES): CCCc1nn(C)c2c(=O)[nH]c(-c3cc(S(=O)(=O)N4CCN(C)CC4)ccc3OCC)nc12.O=C(O)CC(O)(CC(=O)O)C(=O)O [SILDENAFIL CITRATE]
Activity (Rattus norvegicus [19]): 20.86 mmHg

Structure (SMILES): O=c1c2ccc(F)cc2oc2c(Cc3ccc4c(c3)OCO4)[nH]c(-c3nccs3)c12
IC50 [1]: 2.38 nM

The remaining compounds from weak to strong by IC50 [1], led by results:

IC50 [1]: 2.37 nM
Structure (SMILES): O=c1c2c(F)cc(Br)cc2oc2c(Cc3ccc4c(c3)OCO4)[nH]c(-c3nccs3)c12

IC50 [1]: 2.09 nM
Structure (SMILES): O=c1c2cccc(Cl)c2oc2c(Cc3ccc4c(c3)OCO4)[nH]c(-c3nccs3)c12

IC50 [1]: 1.63 nM
Structure (SMILES): O=c1c2cc(F)cc(F)c2oc2c(Cc3ccc4c(c3)OCO4)[nH]c(-c3nccs3)c12

IC50 [1]: 1.58 nM
Structure (SMILES): O=c1c2ccc(Br)cc2oc2c(Cc3ccc4c(c3)OCO4)[nH]c(-c3nccs3)c12

IC50 [1]: 1.41 nM
half-life at 0.5 µM [3]: 9.52 min
CLint scaled at 0.5 µM [7]: 262 mL/min/kg
hepatic extraction ratio at 0.5 µM [16]: 0.83
K [12]: 0.0728
Intrinsic clearance (CLint) [15]: 145.6 µL/min/mg
Structure (SMILES): O=c1c2c(F)cccc2oc2c(Cc3ccc4c(c3)OCO4)[nH]c(-c3nccs3)c12

IC50 [1]: 1.05 nM
Structure (SMILES): O=c1c2c(O)cccc2oc2c(Cc3ccc4c(c3)OCO4)[nH]c(-c3nccs3)c12

IC50 [1]: 0.79 nM
Structure (SMILES): O=c1c2c(O)cc(NCCN3CCOCC3)cc2oc2c(Cc3ccc4c(c3)OCO4)[nH]c(-c3nccs3)c12

IC50 [1]: 0.52 nM
Structure (SMILES): CNc1cc(O)c2c(=O)c3c(-c4nccs4)[nH]c(Cc4ccc5c(c4)OCO5)c3oc2c1

IC50 [1]: 0.39 nM
half-life at 0.5 µM [3]: 5.26 min
CLint scaled at 0.5 µM [7]: 472 mL/min/kg
hepatic extraction ratio at 0.5 µM [16]: 0.9
K [12]: 0.1317
Intrinsic clearance (CLint) [15]: 263.4 µL/min/mg
Structure (SMILES): CN1CCN(CCNc2cc(O)c3c(=O)c4c(-c5nccs5)[nH]c(Cc5ccc6c(c5)OCO6)c4oc3c2)CC1
